The record followed here is ChEMBL document CHEMBL3352086, “Structure-based design and development of functionalized Mercaptoguanine derivatives as inhibitors of the folate biosynthesis pathway enzyme 6-hydroxymethyl-7,8-dihydropterin pyrophosphokinase from Staphylococcus aureus” (J Med Chem, 2014).

For test [1], the target named is T1, 2-amino-4-hydroxy-6-hydroxymethyldihydropteridin e pyrophosphokinase (Staphylococcus aureus, UniProt X5EH84).
T1 sequence (X5EH84 whole entry): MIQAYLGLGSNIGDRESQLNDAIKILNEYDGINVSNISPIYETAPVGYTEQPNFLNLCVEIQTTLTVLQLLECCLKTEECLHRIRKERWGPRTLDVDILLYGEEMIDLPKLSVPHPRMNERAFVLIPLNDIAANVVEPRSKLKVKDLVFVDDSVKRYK
Description: Binding affinity to Staphylococcus aureus recombinant HPPK by surface plasmon resonance analysis. In short, it runs like this: (§1)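 Ni/NHS-EDC capture-coupled on an NTA chip (SaHPPK loaded at 225 μg mL⁻¹, ~5400 RU; EcDHPS at 80 μg mL⁻¹, ~7200 RU), with a USP7 control surface. Analytes were 3-fold serially diluted, with 30 s contact at 60 μL min⁻¹ and 60 s dissociation, in duplicate or more. Responses were double-referenced and equilibrium responses fit to a 1:1 steady-state model.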

Another test has as its target T2, Dihydropteroate synthase (Bacteria, UniProt P0AC13).
T2 sequence (P0AC13 whole entry): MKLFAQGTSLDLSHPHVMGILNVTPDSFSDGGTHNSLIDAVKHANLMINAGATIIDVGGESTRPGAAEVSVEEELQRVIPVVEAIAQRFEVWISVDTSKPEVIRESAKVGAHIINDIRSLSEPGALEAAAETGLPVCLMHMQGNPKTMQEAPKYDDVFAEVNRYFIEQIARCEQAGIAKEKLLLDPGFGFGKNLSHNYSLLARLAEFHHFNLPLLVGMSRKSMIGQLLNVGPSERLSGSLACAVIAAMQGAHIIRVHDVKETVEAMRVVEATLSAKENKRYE
Description: Binding affinity to Escherichia coli DHPS by surface plasmon resonance analysis. In short, it runs like this:
as §1

In test [2] the target is T1, 2-amino-4-hydroxy-6-hydroxymethyldihydropteridin e pyrophosphokinase. Briefly: Binding affinity to Staphylococcus aureus recombinant HPPK by surface plasmon resonance analysis in presence of ATP. In short, it runs like this:
as §1

The target in test [3] is T3, 2-amino-4-hydroxy-6-hydroxymethyldihydropteridin e pyrophosphokinase (Staphylococcus aureus) (UniProt X5EH84).
T3 sequence (whole entry): T1 sequence (X5EH84 whole entry)
Description: Binding affinity to Staphylococcus aureus HPPK in presence of AMPCPP by NMR spectroscopy. In short, it runs like this: (§2)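 ¹⁵N-labelled SaHPPK was expressed in E. coli BL21(DE3) in minimal medium with ¹⁵N ammonium chloride. 2D ¹⁵N HSQC spectra used ~120 μM SaHPPK in 50 mM HEPES pH 8 with 10 mM Mg²⁺ and saturating AMPCPP. Ligand was titrated to saturation from a 50 mM DMSO-d₆ stock, and binding was tracked by backbone amide chemical shift perturbations.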

The target of test [4] is T3, 2-amino-4-hydroxy-6-hydroxymethyldihydropteridin e pyrophosphokinase (Staphylococcus aureus). Briefly: Binding affinity to Staphylococcus aureus HPPK in presence of AMPCPP by 2D 15N HSQC NMR spectroscopy. The procedure, abridged: as §2
The target is the same in test [5]. Briefly: Binding affinity to Staphylococcus aureus HPPK in absence of ATP by NMR spectroscopy.
For test [6] the target is unchanged. Description: Binding affinity to Staphylococcus aureus HPPK in presence of ATP by NMR spectroscopy.
Test [7] has as its target T1, 2-amino-4-hydroxy-6-hydroxymethyldihydropteridin e pyrophosphokinase. Description: Binding affinity to Staphylococcus aureus HPPK by isothermal calorimetry.
Test [8] shares this target. Briefly: Inhibition of Staphylococcus aureus HPPK after 20 mins by luciferase reporter gene assay. The procedure, abridged: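 Kinase-Glo ATP-depletion assay: HPPK 0.4 ng μL⁻¹ with 0.3 μM pterin and 0.2 μM ATP in 100 mM Tris-HCl pH 8.5, 10 mM MgCl₂, 0.01% BSA, 0.01% Tween 20, 10 mM β-mercaptoethanol. Compound added from 50% DMSO solution; 20 min at room temperature, then stopped with Kinase-Glo reagent and luminescence read 10 min later. Triplicates; IC50 from sigmoidal dose–response fit.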

Activity calls are given as the source filed them. The calls are words filed in the database; no cut-off is given here.

As to `Nc1nc2[nH]c(SCc3ccccc3)nc2c(=O)[nH]1`, the Kd in test [1] is 13.5 µM; at Dihydropteroate synthase it was 43.9 µM; in [2], 1.79 µM.
For `Nc1nc2[nH]c(SCc3ccccc3C(F)(F)F)nc2c(=O)[nH]1` the same measures were 7.26 µM, 9.74 µM and 2.81 µM.
For `COc1ccc(CCSc2nc3c(=O)[nH]c(N)nc3[nH]2)cc1`, the equilibrium dissociation constant (Kd) in test [1] was 73.5 µM; on Dihydropteroate synthase, 14.2 µM; in test [2] it was 7.8 µM.
Regarding `COc1ccccc1C(=O)CSc1nc2nc(N)[nH]c(=O)c2[nH]1`, the Kd in test [1] came out at 21.7 µM; at Dihydropteroate synthase it was 1.6 µM; in [2] it was 2.8 µM.
Consider `N#Cc1ccc(CSc2nc3nc(N)[nH]c(=O)c3[nH]2)cc1`, for which the dissociation constant Kd in [1] was 11.1 µM; on Dihydropteroate synthase it was 12.3 µM; in test [2], 0.66 µM.
Take `CC(Sc1nc2nc(N)[nH]c(=O)c2[nH]1)C(=O)c1ccccc1` (stereo not drawn): the Kd is 7.5 µM in test [1], 8.2 µM on Dihydropteroate synthase and 1.8 µM in test [2].
Take `COc1ccc(C(=O)CSc2nc3nc(N)[nH]c(=O)c3[nH]2)cc1`: the outcome in test [3], in test [4] and in [6] was Active. In addition, the equilibrium dissociation constant (Kd) stood at 76.6 µM in test [1], 3.9 µM at Dihydropteroate synthase and 1.09 µM in test [2]. Besides, the result in [5] was inactive.
`CC(=O)CSc1nc2c(=O)[nH]c(N)nc2[nH]1`: the Kd stood at 42.7 µM in test [1], 7.8 µM on Dihydropteroate synthase and 1.85 µM in test [2].
Taken in the same sequence, the figures for `Nc1nc2nc(SCC(=O)c3ccccc3)[nH]c2c(=O)[nH]1` were 10.3 µM, 3.9 µM and 1.4 µM.
Taken in the same sequence, the figures for `Nc1nc2[nH]c(SCC(=O)c3ccc(-c4ccccc4)cc3)nc2c(=O)[nH]1` were 21.5 µM, 8.4 µM and 0.81 µM.
For the compound `Nc1nc2[nH]c(S)nc2c(=O)[nH]1`, the Kd is 10.8 µM in test [1], 76.2 µM on Dihydropteroate synthase, 12.6 µM in test [2] and 11 µM in test [7]. This compound also displayed an IC50 in test [8] of 41 µM.
Turning to `Nc1nc2[nH]c(SCc3ccccc3F)nc2c(=O)[nH]1`, the Kd in [1] stood at 4.3 µM; at Dihydropteroate synthase, 8.5 µM; in [2] it was 0.45 µM. Also, in test [8], it took 24.9 µM to reach half-maximal inhibition (IC50).
